Experimental findings from ChEMBL document CHEMBL1133693, “Peptide and peptide mimetic inhibitors of antigen presentation by HLA-DR class II MHC molecules. Design, structure-activity relationships, and X-ray crystal structures” (J Med Chem, 2000) are described below.

Each structure is given as a SMILES string. Starred links: 1 amine or outer side, 2 acyl side, 3 side chain; linkers in the order of their positions; H or OH if unused. Non-standard residues stand in square brackets, D forms with d. Residues, ends and D or L forms follow the SMILES beside them. *: point of attachment. X11 = O=C([C@H](N[*:1])[C@H](O)[C@@H](O)[C@@H](O)CO)[*:2]; X3 = O=C([C@@H](N[*:1])[C@H](O)[C@H](O)[C@@H](O)CO)[*:2]; X5 = CC1CCC(C[C@@H](N[*:1])C(=O)[*:2])CC1; X6 = CC1CCC(C[C@H](N[*:1])C(=O)[*:2])CC1; Phe(3-F) = N[C@@H](Cc1cccc(F)c1)C(=O)O; Phe(3-I) = N[C@@H](Cc1cccc(I)c1)C(=O)O; NMeCha = CN[C@@H](CC1CCCCC1)C(=O)O; Cha = N[C@@H](CC1CCCCC1)C(=O)O; NMeM = CN[C@@H](CCSC)C(=O)O; NMeS = CN[C@@H](CO)C(=O)O; NHCH(CH2OH)2 = OCC(CO)N*; NMeA = CN[C@@H](C)C(=O)O; NHCH2CH2OH = OCCN*

Test [1] is described as follows: Mean relative potency is the ratio of potencies of 'Ac-(Cha)RAMASL-NH2' and compound, to inhibit MHC class II DRB1*0101. In a few lines:
(§1)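 Scintillation proximity competition assay. Test compounds competed against the radioligand, and bound counts were read by scintillation. Ac-(Cha)RAMASL-NH2 was run as standard competitor in every run. Potency is the ratio of standard IC50 to compound IC50.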

Test [2] in a line: Mean relative potency is the ratio of potencies of 'Ac-(Cha)RAMASL-NH2' and compound, to inhibit MHC class II DRB1*0401. In a few lines: as §1

On to `CSCC[C@H](NC(=O)[C@H](C)NC(=O)[C@H](CCCN=C(N)N)NC(=O)[C@H](Cc1cccc(I)c1)NC(C)=O)C(=O)N[C@@H](C)C(=O)N[C@@H](CO)C(=O)N[C@@H](CC(C)C)C(N)=O` (Ac-[Phe(3-I)]RAMASL-NH2), for which the Mean relative potency in test [1] worked out at 0.61; in test [2], 1.56.
In the case of `CSCC[C@H](NC(=O)[C@H](C)NC(=O)[C@H](CCCN=C(N)N)NC(=O)[C@H](CC1CCC(C)CC1)NC(C)=O)C(=O)N[C@@H](C)C(=O)N[C@@H](CO)C(=O)N[C@@H](CC(C)C)C(N)=O` (stereo partly specified) (Ac-[X6]RAMASL-NH2), the Mean relative potency in test [1] was 1.37; in test [2], 1.71.
Regarding `CSCC[C@H](NC(=O)[C@H](C)NC(=O)[C@H](CCCN=C(N)N)NC(=O)[C@H](CC1CC2CCC1C2)NC(C)=O)C(=O)N[C@@H](C)C(=O)N[C@@H](CO)C(=O)N[C@@H](CC(C)C)C(N)=O` (stereo in doubt; 2), the Mean relative potency worked out at 0.52 in test [1] and 1.71 in test [2].
`CSCC[C@H](NC(=O)[C@H](C)NC(=O)[C@H](CCCN=C(N)N)NC(=O)[C@H](CC1CCCCC1)NC(C)=O)C(=O)N1CCCC[C@@H]1C(=O)N[C@@H](CO)C(=O)N[C@@H](CC(C)C)C(N)=O`: the Mean relative potency in test [1] was 0.55; in test [2] it was 1.08.
Consider `CC(=O)N[C@@H](CC1CCCCC1)C(=O)N[C@@H](CCCN=C(N)N)C(=O)N[C@@H](C)C(=O)N[C@@H](CC(C)C)C(=O)N[C@@H](C)C(=O)N[C@@H](CO)C(=O)N[C@@H](CC(C)C)C(N)=O` (Ac-[Cha]RALASL-NH2), for which the Mean relative potency in test [1] came to 0.55; in test [2], 0.54.
For `CSCC[C@H](NC(=O)[C@H](C)NC(=O)[C@H](CCCN=C(N)N)NC(=O)[C@H](CC1CCCCC1)NC(C)=O)C(=O)N[C@H](C)C(=O)N[C@@H](CO)C(=O)N[C@@H](CC(C)C)C(=O)N(C)C` the same measures were 1.4 and 1.6.
As to `CSCC[C@@H](C(=O)N[C@@H](C)C(=O)N[C@@H](CO)C(=O)N[C@@H](CC(C)C)C(N)=O)N(C)C(=O)[C@H](C)NC(=O)[C@H](CCCN=C(N)N)NC(=O)[C@H](CC1CCCCC1)NC(C)=O` (Ac-[Cha]RA[NMeM]ASL-NH2), the Mean relative potency amounted to 0.046 in test [1] and 0.005 in test [2].
For `CSCC[C@H](NC(=O)[C@H](C)NC(=O)[C@H](CCCN=C(N)N)NC(=O)[C@@H](CC1CC2CCC1C2)NC(C)=O)C(=O)N[C@@H](C)C(=O)N[C@@H](CO)C(=O)N[C@@H](CC(C)C)C(N)=O` (stereo partly specified) the same measures were 1.31 and 1.53.
Taken in the same sequence, the figures for `CSCC[C@H](NC(=O)[C@H](CCSC)NC(=O)[C@H](CCCN=C(N)N)NC(=O)[C@H](CC1CCCCC1)NC(C)=O)C(=O)N[C@@H](C)C(=O)N[C@@H](CO)C(=O)N[C@@H](CC(C)C)C(N)=O` (Ac-[Cha]RMMASL-NH2) were 1.05 and 0.88.
Consider `CSCC[C@H](NC(=O)[C@H](CCSC)NC(=O)[C@H](CCCN=C(N)N)NC(=O)[C@H](CC1CCCCC1)NC(C)=O)C(=O)N[C@@H](C)C(=O)N[C@@H](CO)C(N)=O` (Ac-[Cha]RMMAS-NH2), for which the figures for the Mean relative potency in test [1] and in test [2] were 1.38 and 0.85, respectively.
On to `CSCC[C@H](NC(=O)[C@H](CCSC)NC(=O)[C@H](CCCN=C(N)N)NC(=O)[C@H](CC1CCCCC1)NC(C)=O)C(=O)N[C@@H](C)C(=O)NC(CO)CO` (Ac-[Cha]RMMA-{NHCH(CH2OH)2}), for which the values for the Mean relative potency in test [1] and in test [2] were 0.68 and 1.55, respectively.
Taken in the same sequence, the figures for `CSCC[C@H](NC(=O)[C@H](CCCN=C(N)N)NC(=O)[C@H](CC1CCCCC1)NC(C)=O)C(=O)N[C@@H](CCSC)C(=O)N[C@H](C=O)[C@H](O)[C@H](O)[C@@H](O)CO` (Ac-[Cha]RMM[X3]-aldehyde) were 0.12 and 0.16.
Taken in the same sequence, the figures for `CSCC[C@H](NC(=O)[C@H](C)NC(=O)[C@H](CCCN=C(N)N)NC(=O)[C@H](CC1CCCCC1)N(C)C(C)=O)C(=O)N[C@@H](C)C(=O)N[C@@H](CO)C(=O)N[C@@H](CC(C)C)C(N)=O` (Ac-[NMeCha]RAMASL-NH2) were 0.25 and 0.67.
Taken in the same sequence, the figures for `CSCC[C@H](NC(=O)[C@H](C)NC(=O)[C@H](CCCN=C(N)N)NC(=O)[C@H](Cc1cccc(F)c1)NC(C)=O)C(=O)N[C@@H](C)C(=O)N[C@@H](CO)C(=O)N[C@@H](CC(C)C)C(N)=O` (Ac-[Phe(3-F)]RAMASL-NH2) were 0.17 and 1.19.
With `CSCC[C@H](NC(=O)[C@H](C)N(C)C(=O)[C@H](CCCN=C(N)N)NC(=O)[C@H](CC1CCCCC1)NC(C)=O)C(=O)N[C@@H](C)C(=O)N[C@@H](CO)C(=O)N[C@@H](CC(C)C)C(N)=O` (Ac-[Cha]R[NMeA]MASL-NH2), the figures for the Mean relative potency in test [1] and in test [2] were 1.02 and 0.56, respectively.
For `CSCC[C@H](NC(=O)[C@H](C)NC(=O)[C@H](CCCN=C(N)N)NC(=O)[C@@H](CC1CCC(C)CC1)NC(C)=O)C(=O)N[C@@H](C)C(=O)N[C@@H](CO)C(=O)N[C@@H](CC(C)C)C(N)=O` (stereo partly specified) (Ac-[X5]RAMASL-NH2) the same measures were 1.17 and 0.93.
Taken in the same sequence, the figures for `CSCC[C@H](NC(=O)[C@H](C)NC(=O)[C@H](CCCN=C(N)N)NC(=O)[C@H](CC1CC2CCC1C2)NC(C)=O)C(=O)N[C@@H](C)C(=O)N[C@@H](CO)C(=O)N[C@@H](CC(C)C)C(N)=O` (stereo in doubt; 6) were 0.96 and 0.92.
As for `CSCC[C@H](NC(=O)[C@H](CCSC)NC(=O)[C@H](CCCN=C(N)N)NC(=O)[C@H](CC1CCCCC1)NC(C)=O)C(=O)N[C@@H](C)C(=O)NCCO` (Ac-[Cha]RMMA-NHCH2CH2OH), the values for the Mean relative potency in test [1] and in test [2] were 0.33 and 1.04, respectively.
For `CSCC[C@H](NC(=O)[C@H](CCSC)NC(=O)[C@H](CCCN=C(N)N)NC(=O)[C@H](CC1CCCCC1)NC(C)=O)C(=O)N[C@@H](C)C(N)=O` (Ac-[Cha]RMMA-NH2) the same measures were 0.59 and 0.15.
As for `CC[C@@H](C)[C@H](NC(=O)[C@H](C)NC(=O)[C@H](CCCN=C(N)N)NC(=O)[C@H](CC1CCCCC1)NC(C)=O)C(=O)N[C@@H](C)C(=O)N[C@@H](CO)C(=O)N[C@@H](CC(C)C)C(N)=O`, the Mean relative potency was determined as 0.36 in test [1] and 1.01 in test [2].
With `CSCC[C@H](NC(=O)[C@H](C)NC(=O)[C@H](CCCN=C(N)N)NC(=O)[C@H](CC1CCCCC1)NC(C)=O)C(=O)N[C@@H](C)C(=O)N(C)[C@@H](CO)C(=O)N[C@@H](CC(C)C)C(N)=O` (Ac-[Cha]RAMA[NMeS]L-NH2), the figures for the Mean relative potency in test [1] and in test [2] were 0.5 and 0.97, respectively.
Taken in the same sequence, the figures for `CSCC[C@H](NC(=O)[C@H](CCCN=C(N)N)NC(=O)[C@H](CC1CCCCC1)NC(C)=O)C(=O)N[C@@H](CCSC)C(=O)N[C@@H](C=O)[C@H](O)[C@@H](O)[C@@H](O)CO` (Ac-[Cha]RMM[X11]-aldehyde) were 0.5 and 0.81.
Taken in the same sequence, the figures for `CSCC[C@H](NC(=O)[C@H](C)NC(=O)[C@H](CCCN=C(N)N)NC(=O)[C@H](CC1CCCCC1)NC(C)=O)C(=O)N[C@H](C)C(=O)N[C@@H](CO)C(=O)N[C@H](C(N)=O)C(C)(C)C` were 1.64 and 1.46.
